ChEMBL document CHEMBL1144259, “2-Mercaptoimidazoles, a new class of potent CCR2 antagonists” (Bioorg Med Chem Lett, 2005)

experiment: Inhibitory activity against MCP-1 induced Calcium flux in […]; assay type: functional, cell-based; conditions: Homo sapiens, THP-1
How it was run: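 THP-1 cells loaded 30 min with 4 µM Fluo-3 AM at 2 million cells/mL (RPMI, 20 mM HEPES, 0.1% BSA, 5 mM probenecid). Washed into HEPES saline with 1.25 mM CaCl2, 2.5 mM probenecid and 0.1% BSA. Plated at 150,000 cells/well, preincubated 20 min with compound, then stimulated with 10^-7 M hMCP-1. FLIPR fluorescence recorded from 10 s before to 2 min after; maximal signal used.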

SMILES	IC50
CCC(c1ccc(Cl)c(Cl)c1)n1c(C(=O)O)cnc1S (stereo not given)	> 10000 nM
CCC(c1ccc(Cl)c(Cl)c1)n1c(CO)cnc1S (stereo not given)	> 10000 nM
CCCCNC(=O)c1cnc(S)n1C(CC)c1ccc(F)c(F)c1 (stereo not given)	> 10000 nM
CCC(c1ccc(C(F)(F)F)c(F)c1)n1c(C(=O)OC)cnc1S (stereo not given)	2000 nM
CCC(c1ccc(Cl)c(Cl)c1)n1c(S)nc(C(=O)O)c1C(=O)OC (stereo not given)	> 10000 nM
CCC(c1ccc(C(F)(F)F)c(F)c1)n1c(S)nc(C(=O)OC)c1C(=O)OC (stereo not given)	20 nM
CCC(c1ccc(Cl)c(Cl)c1)n1c(C(=O)OC)cnc1S (stereo not given)	200 nM
COC(=O)c1cnc(S)n1C(c1ccc(Cl)c(Cl)c1)C1CC1 (stereo not given)	2000 nM
COCC(c1ccc(Cl)c(Cl)c1)n1c(C(=O)OC)cnc1S (stereo not given)	316 nM
CCC(c1ccc(F)c(F)c1)n1c(C(=O)N2CCOCC2)cnc1S (stereo not given)	> 10000 nM
CCC(c1cccc(Cl)c1)n1c(C(=O)OC)cnc1S (stereo not given)	> 10000 nM
CCCC(c1ccc(Cl)c(Cl)c1)n1c(C(=O)OC)cnc1S (stereo not given)	158 nM
CCC(c1ccccc1Cl)n1c(C(=O)OC)cnc1S (stereo not given)	> 10000 nM
COC(=O)c1cnc(S)n1C(c1ccc(Cl)c(Cl)c1)c1cccs1 (stereo not given)	> 10000 nM
CCC(c1ccc(C)c(C)c1)n1c(C(=O)OC)cnc1S (stereo not given)	> 10000 nM
CCC(c1ccc(Cl)c(Cl)c1)n1c(S)nc(C(=O)NC)c1C(=O)NC (stereo not given)	398 nM
CCC(c1ccc(F)c(F)c1)n1c(C(=O)NC)cnc1S (stereo not given)	2000 nM
CCC(c1cc(Cl)cc(Cl)c1)n1c(C(=O)OC)cnc1S (stereo not given)	> 10000 nM
CCC(c1ccc(Cl)c(Cl)c1)n1c(C(=O)NC)cnc1S (stereo not given)	316 nM
CCC(c1ccc(Cl)c(Cl)c1)n1c(S)nc(C)c1C(=O)NC (stereo not given)	> 10000 nM
CCC(c1ccc(Br)c(Br)c1)n1c(C(=O)OC)cnc1S (stereo not given)	251 nM
CCC(c1ccccc1)n1c(C(=O)OC)cnc1S (stereo not given)	> 10000 nM
CC[C@@H](c1ccc(Cl)c(Cl)c1)n1c(C(=O)OC)cnc1S	126 nM
CCOC(=O)c1cnc(S)n1C(CC)c1ccc(F)c(F)c1 (stereo not given)	316 nM
CCC(c1ccc(Cl)c(Cl)c1)n1c(C(=O)OC(C)C)cnc1S (stereo not given)	316 nM
CCC(c1ccc(F)c(C(F)(F)F)c1)n1c(S)nc(C(=O)OC)c1C(=O)OC (stereo not given)	100 nM
COC(=O)c1cnc(S)n1C(c1ccc(Cl)c(Cl)c1)c1ccc(Cl)c(Cl)c1	> 10000 nM
CCC(c1ccc(Cl)c(Cl)c1)n1c(S)nc(C)c1C(=O)OC (stereo not given)	251 nM

SMILES	IC50
CCC(c1ccc(F)c(F)c1)n1c(C(=O)NCC(C)C)cnc1S (stereo not given)	> 10000 nM
CCC(c1cc(F)cc(F)c1)n1c(C(=O)OC)cnc1S (stereo not given)	> 10000 nM
COC(=O)c1cnc(S)n1C(C)(C)c1ccc(Cl)c(Cl)c1	> 10000 nM
CCC(c1ccc(Cl)c(Cl)c1)n1c(S)nc(C(N)=O)c1C(N)=O (stereo not given)	63.1 nM
CC[C@@H](c1ccc(F)c(F)c1)n1c(S)nc(C(=O)OC)c1C(=O)OC	7.94 nM
CCC(c1ccc(F)c(F)c1)n1c(C(=O)N2CCCCC2)cnc1S (stereo not given)	> 10000 nM
CCC(c1ccc(Cl)c(Cl)c1)n1c(C#N)cnc1S (stereo not given)	631 nM
CCC(c1ccc(OC)c(OC)c1)n1c(C(=O)OC)cnc1S (stereo not given)	> 10000 nM
CC[C@@H](c1ccc(Cl)c(Cl)c1)n1c(C(N)=O)cnc1S	39.8 nM
CCC(c1ccc(F)c(F)c1)n1c(S)nc(C(=O)OC)c1C(=O)OC (stereo not given)	10 nM
CC[C@@H](c1ccc(Cl)c(Cl)c1)n1c(S)nc(C(=O)OC)c1C(=O)OC	7.94 nM
CCC(c1ccc(Cl)c(Cl)c1)n1c(S)nc(C(=O)OC)c1C(=O)OC (stereo not given)	10 nM
CCC(c1ccc(F)c(F)c1)n1c(C(=O)OC)cnc1S (stereo not given)	1260 nM
CCC(c1cccc(Oc2ccccc2)c1)n1c(C(=O)OC)cnc1S (stereo not given)	> 10000 nM
COC(=O)c1cnc(S)n1C(C)c1ccc(Cl)c(Cl)c1 (stereo not given)	251 nM
CCC(c1ccc(C(F)(F)F)cc1)n1c(C(=O)OC)cnc1S (stereo not given)	> 10000 nM
CCC(c1ccc(Cl)c(Cl)c1)n1c(C(N)=O)cnc1S (stereo not given)	50.1 nM
CCC(c1ccc(Cl)c(Cl)c1)n1c(S)nc(C(=O)OC)c1C#N (stereo not given)	39.8 nM
CC[C@H](c1ccc(Cl)c(Cl)c1)n1c(C(=O)OC)cnc1S	1580 nM
CC[C@H](c1ccc(F)c(F)c1)n1c(S)nc(C(=O)OC)c1C(=O)OC	2000 nM
CCC(c1ccc(F)c(C(F)(F)F)c1)n1c(C(=O)OC)cnc1S (stereo not given)	1000 nM
CCC(c1ccc(Cl)c(Cl)c1)n1c(S)nc(C(N)=O)c1C#N (stereo not given)	126 nM
CCC(c1ccc(F)c(F)c1)n1c(C(=O)N2CCCC2)cnc1S (stereo not given)	> 10000 nM
COC(=O)c1cnc(S)n1C(c1ccc(Cl)c(Cl)c1)C1CCCCC1 (stereo not given)	10000 nM
CCC(c1ccc(F)c(F)c1)n1c(C(N)=O)cnc1S (stereo not given)	501 nM
CC[C@H](c1ccc(Cl)c(Cl)c1)n1c(C(N)=O)cnc1S	10000 nM
CCC(c1ccc(Cl)cc1)n1c(C(=O)OC)cnc1S (stereo not given)	> 10000 nM
